In ChEMBL document CHEMBL4825754, “Antiviral evaluation of hydroxyethylamine analogs: Inhibitors of SARS-CoV-2 main protease (3CLpro), a virtual screening and simulation approach” (Bioorg Med Chem, 2021):

Experiments:
SARS-CoV-2 [1] = test: Antiviral activity against SARS-CoV-2 infected in African green monkey Vero E6 cells assessed as inhibition of viral spread cells preincubated with compound for 1 hr followed by viral infection for 1 hr and later washed with PBS followed by re-incubated with compound for 48 hrs; format: functional, organism-based, Severe acute respiratory syndrome coronavirus 2
[2] = target: Replicase polyprotein 1ab (Severe acute respiratory syndrome coronavirus 2) (UniProt P0DTD1); test: Inhibition of SARS-CoV-2 3CLpro using TVLQ-AMC probe as substrate at 10 uM preincubated with enzyme for 5 mins followed by substrate addition and measured after 3 hrs for every 15 mins for 1 hr by FRET assay; conditions: time 245.0 min
Outline: (§1)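 3CLpro (0.4 µM final) preincubated 5 min at room temperature with compound in Tris-HCl pH 7.3, 1 mM EDTA. TVLQ-AMC added to 40 µM final. Fluorescence (ex 364/em 440 nm) read every 15 min for 1 h and at 3 h, in triplicate. Values normalized to the mean 3 h no-inhibitor control set as 100.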

SARS-CoV-2 [3] = test: Antiviral activity against SARS-CoV-2 infected in African green monkey Vero E6 cells assessed as inhibition of viral entry cells preincubated with compound for 1 hr followed by viral infection for 1 hr and later washed with PBS followed by re-incubated with compound for 24 hrs; format: functional, organism-based, Severe acute respiratory syndrome coronavirus 2
Vero C1008 [4] = test: Cytotoxicity against African green monkey Vero E6 cells assessed as effect on nuclei count; format: cell-based; conditions: chlorocebus sabaeus
[5] = target: Replicase polyprotein 1ab (Severe acute respiratory syndrome coronavirus 2) (UniProt P0DTD1); test: Inhibition of SARS-CoV-2 3CLpro using TVLQ-AMC probe as substrate at 50 uM preincubated with enzyme for 5 mins followed by substrate addition and measured after 3 hrs for every 15 mins for 1 hr by FRET assay; conditions: time 245.0 min; outline: as §1
Vero C1008 [6] = test: Cytotoxicity against African green monkey Vero E6 cells assessed as reduction in cell survival at 50 uM; format: cell-based; conditions: chlorocebus sabaeus, vero c1008, 50 µM
[7] = Severe acute respiratory syndrome coronavirus 2, Vero C1008

Row | Compound | IC50 (SARS-CoV-2 [1]; [7]) [µM] | inhibition [2] [%] | IC50 (SARS-CoV-2 [3]; [7]) [µM] | Activity (Vero C1008 [4]) | inhibition [5] [%] | IC50 (SARS-CoV-2 [1]; vero e6) [µM] | IC50 (SARS-CoV-2 [3]; vero e6) [µM] | Activity (Vero C1008 [6])
1 | Cc1ccc2c(c1)C(=O)N([C@H](Cc1ccccc1)C(=O)N[C@@H](Cc1ccccc1)[C@@H](O)CN1CCN(C[C@H](O)[C@H](Cc3ccccc3)NC(=O)[C@@H](Cc3ccccc3)N3C(=O)c4ccc(C)cc4C3=O)CC1)C2=O | 14.7 | 5 | 10.9 | Non-Toxic | 12 |  |  | 
2 | IVERMECTIN [listing 1 of 2 here] |  | 85 |  |  | 90 |  |  | 
3 | IVERMECTIN [listing 2 of 2 here] |  |  |  |  |  | 6.02 | 2.7 | Toxic
4 | CC(C)(C)OC(=O)NC(Cc1ccccc1)C(=O)N[C@@H](Cc1ccccc1)[C@@H](O)CN1CCN(Cc2ccc(C(F)(F)F)cc2)CC1 (some centres undefined) | 12.5 | 5 |  | Non-Toxic | 12 |  |  | 
5 | CC(C)(C)OC(=O)N[C@@H](Cc1ccccc1)[C@@H](O)CN1CCC(N2CCCCC2)CC1 | 10.1 | 5 | 6.33 | Non-Toxic | 12 |  |  | 
